From publication PMC3897123 (MedChemComm, 2013)
pIC50: −log10 of the molar value.

Columns and labels:
Nox2 [1] = target: T1, Nox2 (Homo sapiens, UniProt P04839); test: L-012 chemiluminescence assay of O2•− generation in whole COS-Nox2 cells; type: cell-based
T1 sequence (P04839 2-570 limits assumed): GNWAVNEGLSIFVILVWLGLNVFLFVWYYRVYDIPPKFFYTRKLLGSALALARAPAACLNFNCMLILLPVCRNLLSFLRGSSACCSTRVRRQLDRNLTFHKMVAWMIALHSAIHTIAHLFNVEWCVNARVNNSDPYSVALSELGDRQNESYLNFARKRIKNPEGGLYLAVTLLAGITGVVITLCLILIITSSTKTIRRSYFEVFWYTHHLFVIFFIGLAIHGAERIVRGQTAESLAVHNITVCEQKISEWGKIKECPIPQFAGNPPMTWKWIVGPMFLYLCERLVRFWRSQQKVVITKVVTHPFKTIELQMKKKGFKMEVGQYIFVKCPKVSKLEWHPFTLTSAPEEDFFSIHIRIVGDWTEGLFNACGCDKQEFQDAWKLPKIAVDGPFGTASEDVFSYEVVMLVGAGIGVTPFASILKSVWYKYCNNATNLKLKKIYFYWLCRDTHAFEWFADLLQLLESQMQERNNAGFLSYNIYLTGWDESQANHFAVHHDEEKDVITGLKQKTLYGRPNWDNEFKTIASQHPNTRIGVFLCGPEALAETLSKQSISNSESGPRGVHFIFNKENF
T1 sequence (P13498 2-195 partner limits assumed): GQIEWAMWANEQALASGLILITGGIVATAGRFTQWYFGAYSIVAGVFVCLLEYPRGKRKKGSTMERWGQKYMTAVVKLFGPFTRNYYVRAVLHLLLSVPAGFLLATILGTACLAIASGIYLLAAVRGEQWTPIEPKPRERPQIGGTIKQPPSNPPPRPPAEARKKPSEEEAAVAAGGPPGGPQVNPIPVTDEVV
How it was run: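 Stable Nox2-transfected COS cells, stimulated with 5 μM PMA; O2•− is detected by L-012 chemiluminescence. The primary screen of library compounds ran at 100, 50, 25 and 12.5 μM. Follow-up concentration–response data are expressed as % of vehicle control (mean ± SEM of 3–7 independent experiments), and IC50 is extrapolated from the curve slope.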

Nox4 = target: T2, Nox4 (Homo sapiens, UniProt Q9NPH5); test: Amplex Red assay of constitutive Nox4 activity; type: cell-based; settings: for Nox4 activity (in words): Amplex Red, COS-Nox4 cells
T2 sequence (Q9NPH5 1-578): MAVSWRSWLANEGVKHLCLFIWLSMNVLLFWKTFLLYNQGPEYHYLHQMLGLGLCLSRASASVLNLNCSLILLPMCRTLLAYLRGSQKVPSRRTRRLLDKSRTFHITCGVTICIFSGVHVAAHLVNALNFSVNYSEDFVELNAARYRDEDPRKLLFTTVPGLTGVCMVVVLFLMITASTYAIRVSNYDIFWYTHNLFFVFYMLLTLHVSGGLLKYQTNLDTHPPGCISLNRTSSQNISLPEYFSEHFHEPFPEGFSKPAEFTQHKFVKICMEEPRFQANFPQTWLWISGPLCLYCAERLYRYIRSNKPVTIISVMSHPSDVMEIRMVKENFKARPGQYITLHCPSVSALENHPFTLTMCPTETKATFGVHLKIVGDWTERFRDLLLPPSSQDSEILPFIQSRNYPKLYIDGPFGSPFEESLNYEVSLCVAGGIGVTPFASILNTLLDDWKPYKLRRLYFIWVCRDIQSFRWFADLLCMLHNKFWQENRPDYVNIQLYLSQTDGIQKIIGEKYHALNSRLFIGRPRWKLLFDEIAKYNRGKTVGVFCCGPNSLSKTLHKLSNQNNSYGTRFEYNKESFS
T2 sequence (P13498 2-195 partner limits assumed): T1 sequence (P13498 2-195 partner limits assumed)
How it was run: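 Transiently transfected COS-Nox4 cells, unstimulated (constitutive activity), pretreated with various test compound concentrations for 15 min. The initial rate of H2O2 production is read by Amplex Red fluorescence. Results are given as % of vehicle control, mean ± SEM of 3–7 independent experiments; IC50 comes from the concentration–response curve.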

Nox2 [2] = target: T1, Nox2; test: Cell-free Nox2 activity in lysed COS-Nox2 cells; type: biochemical; settings: 6.3 μM compound; COS-Nox2 cell lysate, 130 μM LiDS, 180 μM NADPH
How it was run: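 Cell-free system: COS-Nox2 cell lysate is preincubated with test compound for 15 min at 25 °C. Subunits are assembled with 130 μM LiDS, and the reaction is started with 180 μM NADPH. O2•− is measured as the initial linear rate of SOD-inhibitable cytochrome C reduction, in nmol O2•− per min per 10^7 cell equivalents.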

cell viability = test: CytoTox-Glo cell viability assay; type: cell-based; settings: only at the highest concentration tested
Nox1 = target: T3, Nox1 (Homo sapiens, UniProt Q9Y5S8); type: cell-based; settings: for Nox1 activity (in words): summary of Table 1
T3 sequence (Q9Y5S8 1-564): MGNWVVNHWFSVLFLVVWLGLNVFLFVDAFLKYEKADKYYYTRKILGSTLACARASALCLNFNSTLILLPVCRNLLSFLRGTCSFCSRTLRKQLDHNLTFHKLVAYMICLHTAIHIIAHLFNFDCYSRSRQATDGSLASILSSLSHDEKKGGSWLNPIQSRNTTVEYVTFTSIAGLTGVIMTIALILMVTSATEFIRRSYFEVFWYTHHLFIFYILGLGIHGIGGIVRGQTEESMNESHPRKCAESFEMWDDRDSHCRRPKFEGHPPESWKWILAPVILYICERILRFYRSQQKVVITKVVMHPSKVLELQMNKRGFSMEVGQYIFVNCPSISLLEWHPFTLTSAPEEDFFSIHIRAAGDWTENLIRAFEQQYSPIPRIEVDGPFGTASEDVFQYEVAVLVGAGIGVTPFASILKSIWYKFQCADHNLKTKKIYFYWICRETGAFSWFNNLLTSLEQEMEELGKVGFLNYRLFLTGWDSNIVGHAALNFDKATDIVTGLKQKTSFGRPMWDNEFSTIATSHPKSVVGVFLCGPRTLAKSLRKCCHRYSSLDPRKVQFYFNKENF
T3 sequence (P13498 2-195 partner limits assumed): T1 sequence (P13498 2-195 partner limits assumed)

Nox5 = target: T4, Nox5 (Homo sapiens, UniProt Q96PH1); test: L-012 assay of Nox5 activity in HEK-Nox5 cells; type: cell-based; settings: summary of Table 1
T4 sequence (Q96PH1 1-765): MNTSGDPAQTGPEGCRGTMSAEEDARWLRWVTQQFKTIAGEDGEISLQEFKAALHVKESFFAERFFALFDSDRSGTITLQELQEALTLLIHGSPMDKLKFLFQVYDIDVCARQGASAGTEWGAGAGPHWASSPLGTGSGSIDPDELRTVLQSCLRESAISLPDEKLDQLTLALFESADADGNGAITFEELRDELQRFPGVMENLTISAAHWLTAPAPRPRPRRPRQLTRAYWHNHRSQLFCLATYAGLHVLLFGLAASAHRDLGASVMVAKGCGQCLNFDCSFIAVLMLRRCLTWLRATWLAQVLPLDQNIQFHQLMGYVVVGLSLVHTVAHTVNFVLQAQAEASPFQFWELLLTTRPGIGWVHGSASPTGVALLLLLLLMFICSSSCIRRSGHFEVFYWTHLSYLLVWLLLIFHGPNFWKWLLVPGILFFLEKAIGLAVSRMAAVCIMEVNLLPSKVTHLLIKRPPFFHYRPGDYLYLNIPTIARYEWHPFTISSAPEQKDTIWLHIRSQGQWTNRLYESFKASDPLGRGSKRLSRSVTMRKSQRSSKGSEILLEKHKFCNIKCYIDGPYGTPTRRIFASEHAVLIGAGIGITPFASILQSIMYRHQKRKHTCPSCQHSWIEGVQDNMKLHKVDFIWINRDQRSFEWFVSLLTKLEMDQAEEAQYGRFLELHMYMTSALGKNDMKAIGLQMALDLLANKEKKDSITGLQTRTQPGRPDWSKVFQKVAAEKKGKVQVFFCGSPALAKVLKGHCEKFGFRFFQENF

Nox2 [3] = target: T1, Nox2; test: Amplex Red assay of ROS generation in whole COS-Nox2 cells; type: cell-based
How it was run: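 Whole COS-Nox2 cells stimulated with 5 μM PMA, with SOD added to convert O2•− to H2O2. H2O2 is read by Amplex Red fluorescence across a concentration range of test compound. Activity is expressed as % of vehicle control, as mean ± SEM of 3–7 independent experiments; IC50 is derived from the concentration–response curve.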

C=C(C)C[C@@H]1N[C@H]2CC(C)(C)[C@@H]1c1ccccc12 [Compound 8]
Activity in primary screen (Nox2 [1]; UPCMLD library screen at 100, 50, 25, and 12.5 μM, L-012, COS-Nox2 cells): inactive | pIC50 (Nox4): < 4.00

C=C(C)C[C@H]1[C@H]2c3c(Br)cccc3[C@H](CC2(C)C)N1S(=O)(=O)c1ccc(F)cc1 [Compound 14b]
pIC50 (Nox4): < 4.00

C=C(C)C[C@H]1[C@H]2c3c(Br)cccc3[C@H](CC2(C)C)N1Cc1ccnc2ccccc12 [Compound 11b]
pIC50 (Nox4): < 4.00

C=C(C)C[C@@H]1N[C@H]2CC(C)(C)[C@@H]1c1c(Br)cccc12 [Compound 7]
LiDS-stimulated O2•− generation (Nox2 [2]): almost non-stimulated levels | Effect on cell viability (cell viability): effect on cell viability

C=C(C)C[C@H]1[C@H]2c3c(Br)cccc3[C@H](CC2(C)C)N1S(C)(=O)=O [Compound 14a]
pIC50 (Nox1): < 4.00

C=C(C)C[C@H]1[C@H]2c3c(Br)cccc3[C@H](CC2(C)C)N1Cc1cccs1 [Compound 11h]
Nox1 activity (in words) (Nox1): virtually no effect | pIC50 (Nox4): < 4.00 | Nox4 activity (in words) (Nox4): virtually no effect | Nox5 activity (in words) (Nox5): virtually no effect

CC(C)C[C@@H]1N[C@H]2CC(C)(C)[C@@H]1c1c(Br)cccc12 [Compound 13]
Nox2 inhibitory activity (in words) (Nox2 [1]; text summary of Table 1 (Amplex Red and L-012 assays)): retained inhibitory activity | Nox1 activity (in words) (Nox1): retained inhibitory activity | Nox5 activity (in words) (Nox5): retained inhibitory activity | Effect on cell viability (cell viability): effect on cell viability

C=C(C)C[C@@H]1N[C@H]2CC(C)(C)[C@@H]1c1c(-c3cccnc3)cccc12 [Compound 12d]
pIC50 (Nox2 [3]): < 4.00 | pIC50 (Nox2 [1]): < 4.00

C=C(C)C[C@H]1[C@H]2c3c(Br)cccc3[C@H](CC2(C)C)N1CCCCC [Compound 11g]
Nox1 activity (in words) (Nox1): virtually no effect | Nox4 activity (in words) (Nox4): virtually no effect | Nox5 activity (in words) (Nox5): virtually no effect

C=C(C)C[C@H]1[C@H]2c3c(-c4ccc(Cl)c(Cl)c4)cccc3[C@H](CC2(C)C)N1Cc1ccc2c(c1)OCO2 [Compound 12b]
pIC50 (Nox4): < 4.00

C=C(C)C[C@H]1[C@H]2c3c(Br)cccc3[C@H](CC2(C)C)N1Cc1c[nH]c2ccccc12 [Compound 11c]
pIC50 (Nox4): < 4.00
